Experimental findings from ChEMBL document CHEMBL4368911, “Metal-Binding Pharmacophore Library Yields the Discovery of a Glyoxalase 1 Inhibitor” (J Med Chem, 2019) are described below.

Calls of active or inactive are those of the source. The rule behind the calls is not given here. Some results are limits rather than exact numbers.

Series [1] has as its target T1, Lactoylglutathione lyase (Homo sapiens, UniProt Q04760). Description: Inhibition recombinant human N-terminal 6His-tagged GLO1 (2 to 184 residues) expressed in Escherichia coli using MG as substrate preincubated for 15 to 20 mins followed by substrate addition and measured every 1 min for 8 mins. In outline: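 Recombinant human GLO1, 40 ng per well, preincubated 15–20 min with inhibitor in 100 mM sodium phosphate pH 7.0. Substrate was GSH + MG hemithioacetal, premixed 20 min at room temperature; DMSO ≤5% final. Absorbance at 240 nm read every 1 min for 8 min. Rates compared with no-inhibitor controls after background subtraction. Chugai-1 as reference.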
Target sequence in this assay (Q04760 whole entry, the tested form may be a part): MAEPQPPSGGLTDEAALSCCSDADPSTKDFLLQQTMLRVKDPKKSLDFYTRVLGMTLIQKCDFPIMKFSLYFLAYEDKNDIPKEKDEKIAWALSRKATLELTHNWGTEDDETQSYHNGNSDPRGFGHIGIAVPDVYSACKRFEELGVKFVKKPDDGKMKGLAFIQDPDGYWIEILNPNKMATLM

Series [2] can be described thus: Drug uptake in FVB/NJ mouse brain at 25 mg/kg, ip measured after 240 mins post dose by LC-MS/MS analysis. In kind it is ADME, organism-based. Particulars: read-out: Drug uptake. An outline of the steps: (§1)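 Single i.p. dose, then brain sampled at 30, 60, 120 or 240 min, n = 3 per time point. Mice anesthetized with isoflurane and perfused with PBS through the left ventricle. Brains minced, extracted with acetonitrile, bead-homogenized, centrifuged and filtered. LC-MS/MS against an 11-point calibration (5–5000 ng/mL) spiked into blank brain. Median reported as ng/mg wet brain.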

The test system of series [3] is Mus musculus. The series is described as follows: In-vivo inhibition of GLO1 in FVB/NJ mouse assessed as increase in methylglyoxal accumulation at 12.5 mg/kg, ip measured at 240 mins post dose by LC-MS/MS analysis relative to control. The note with it: in the assay text read “25 mg/kg” for “12.5 mg/kg”. Type of series: functional. In outline:
(§2)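 Brain MG measured 30–240 min after i.p. dosing and compared with vehicle-treated mice. Brains taken after PBS perfusion under isoflurane, then acetonitrile extraction, homogenization, centrifugation and filtration. LC-MS/MS quantified against an 11-point calibration (5–5000 ng/mL) in blank brain matrix. Expressed per mg brain tissue.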

For series [4], the system named is Mus musculus. Description: Antidepressant-like activity in FVB/NJ mouse assessed as reduction in immobility at 12.5 mg/kg, ip measured after 120 mins by forced swim test. In kind it is functional, organism-based. In outline: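 Mice 108–148 days old, 12 h light–dark cycle, tested in the light phase. Each mouse got vehicle (8% DMSO, 18% Tween, […]) on one day and drug on the other, i.p., counterbalanced, about 3 weeks apart. FST run 2 h post-injection: 6 min in a bucket filled 48 cm with 23–25 water. Immobility time analysed by ANOVA with sex and test order as factors.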

Series [5] can be described thus: Drug uptake in FVB/NJ mouse brain at 12.5 mg/kg, ip measured after 240 mins post dose by LC-MS/MS analysis. Type of series: ADME, organism-based. The note with it: read-out: Drug uptake. An outline of the steps: as §1
Series [6] can be described thus: Toxicity in FVB/NJ mouse up to 100 mg/kg, ip. Type of series: organism-based. Particulars: in vivo. In outline: (§3)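 Toxicity in mice judged by observation after i.p. dosing.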
Series [7] is described as follows: Drug uptake in FVB/NJ mouse brain at 25 mg/kg, ip measured after 60 mins post dose by LC-MS/MS analysis. In kind it is ADME, organism-based. The note with it: read-out: Drug uptake. An outline of the steps: as §1
A short description of series [8]: Drug uptake in FVB/NJ mouse brain at 25 mg/kg, ip measured after 30 mins post dose by LC-MS/MS analysis. Type of series: ADME, organism-based. Particulars: read-out: Drug uptake. An outline of the steps:
as §1

Series [9] can be described thus: Drug uptake in FVB/NJ mouse brain at 12.5 mg/kg, ip measured after 30 mins post dose by LC-MS/MS analysis. The note with it: read-out: Drug uptake. Type of series: ADME, organism-based. In outline:
as §1

Series [10] is described as follows: Drug uptake in FVB/NJ mouse brain at 25 mg/kg, ip measured after 120 mins post dose by LC-MS/MS analysis. In kind it is ADME, organism-based. Particulars: read-out: Drug uptake. An outline of the steps:
as §1

Series [11] relates to Mus musculus. Description: In-vivo inhibition of GLO1 in FVB/NJ mouse assessed as increase in methylglyoxal accumulation at 12.5 mg/kg, ip measured at 30 mins post dose by LC-MS/MS analysis relative to control. Type of series: functional. An outline of the steps:
as §2

The nature of series [12]: Drug uptake in FVB/NJ mouse brain at 12.5 mg/kg, ip measured after 120 mins post dose by LC-MS/MS analysis. In kind it is ADME, organism-based. The note with it: read-out: Drug uptake. An outline of the steps:
as §1

Series [13] is described as follows: Drug uptake in FVB/NJ mouse brain at 12.5 mg/kg, ip measured after 60 mins post dose by LC-MS/MS analysis. In kind it is ADME, organism-based. The note with it: read-out: Drug uptake. In outline:
as §1

The target of series [14] is T1, Lactoylglutathione lyase. Description: Inhibition of human GLO1.
Target sequence in this assay (Q04760 whole entry, the tested form may be a part): as above
Series [15] in a line: Toxicity in FVB/NJ mouse at =>50 mg/kg, ip. Type of series: organism-based. Particulars: in vivo. An outline of the steps: as §3
The target of series [16] is T1, Lactoylglutathione lyase. Description: Inhibition recombinant human N-terminal 6His-tagged GLO1 (2 to 184 residues) expressed in Escherichia coli at 50 uM using MG as substrate preincubated for 15 to 20 mins followed by substrate addition and measured every 1 min for 8 mins.
Target sequence in this assay (Q04760 2-184 limits assumed): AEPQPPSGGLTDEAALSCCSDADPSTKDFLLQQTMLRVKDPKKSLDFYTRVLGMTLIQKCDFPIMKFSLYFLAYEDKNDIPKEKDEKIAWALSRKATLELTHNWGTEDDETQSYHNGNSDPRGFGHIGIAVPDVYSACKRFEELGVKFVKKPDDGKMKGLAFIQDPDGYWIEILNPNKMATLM

Usually IC50 stands for the midpoint of a concentration-inhibition curve. Turning to `CS(=O)(=O)Nc1ccc(-c2ccncc2)c2cccnc12`, the IC50 on Lactoylglutathione lyase [1] was more than 20 µM.
On the same count and under the same terms, to `COc1ccc(-c2ccc(NS(=O)(=O)c3ccccn3)c3ncccc23)cc1Cl` belongs 0.59 µM.
`CS(=O)(=O)Nc1ccc(-c2ccc3c(c2)OCO3)c2cccnc12`: the IC50 at Lactoylglutathione lyase [1] came to 11.2 µM.
As to `CS(=O)(=O)Nc1cccc2ccncc12`, on Lactoylglutathione lyase [1], the concentration for half-maximal inhibition (IC50) is more than 200 µM.
Regarding `COc1cccc(-c2ccc(NS(=O)(=O)c3ccccn3)c3ncccc23)c1`, at Lactoylglutathione lyase [1], the IC50 was 1.04 µM.
For `CS(=O)(=O)Nc1ccc(-c2ccc(F)c(F)c2)c2cccnc12`, the IC50 at Lactoylglutathione lyase [1] was found to be 13.9 µM.
With `O=S(=O)(Nc1cccc2cccnc12)C1CC1`, at Lactoylglutathione lyase [1], the IC50 was more than 20 µM.
On the same count and under the same terms, for `O=S(=O)(Nc1cccc2cccnc12)c1ccc2c(c1)OCO2` the value was 6.1 µM; for `Cc1ccc2cccc(NS(C)(=O)=O)c2n1`, 43 µM.
Turning to `O=S(=O)(Nc1ccc(CCc2ccccc2)c2cccnc12)c1ccccn1`, the half-inhibitory concentration (IC50) on Lactoylglutathione lyase [1] was determined as 0.79 µM.
The same measure, in the same setting: to `O=S(=O)(CCc1ccccc1)Nc1cccc2cccnc12` belongs 8.7 µM; to `CSc1nc2ccc(S(=O)(=O)Nc3cccc4cccnc34)cc2s1`, 3.9 µM.
With `O=S(=O)(Nc1cccc2cccnc12)C1CCCCC1`, the IC50 on Lactoylglutathione lyase [1] was more than 20 µM.
For the compound `O=S(=O)(Nc1cc(CCc2ccc(F)cc2)cc2cccnc12)c1ccccn1`, the IC50 on Lactoylglutathione lyase [1] stood at 1.32 µM.
On to `COc1cc(CCc2cc(NS(=O)(=O)c3ccccn3)c3ncccc3c2)cc(OC)c1`, for which the concentration at 4 h worked out at 8300 ng/g in series [2] and 2200 ng/g in series [5]. In addition, the “fold change (FC)” value is on record as 13 in the series on Mus musculus [3] and 11 with Mus musculus [11]. Moreover, the IC50 on Lactoylglutathione lyase [1] is 0.46 to 0.463 µM. Further, in the series on Mus musculus [4], the result was Active. The Activity result in series [6] is reported as “Non-Toxic”. The concentration at 1 h in series [7] came to 6700 ng/g; in series [13], 14400 ng/g. The concentration at 0.5 h in series [8] was 400 ng/g; in series [9] it was 2100 ng/g. Further, the concentration at 2 h in [10] was determined as 18900 ng/g; in series [12] it was 6000 ng/g.
Take `CS(=O)(=O)Nc1ccc(N2CCOCC2)c2cccnc12`: the IC50 on Lactoylglutathione lyase [1] is more than 100 µM.
Same read-out and setting: for `O=S(=O)(Cc1ccccc1)Nc1cccc2cccnc12` the value was 7.6 µM.
On the same count and under the same terms, for `O=S(=O)(Nc1ccc(CCc2ccc(F)cc2)c2cccnc12)c1ccccn1` the value was 0.79 µM.
The term Ki denotes a measure of affinity in units of concentration, obtained from inhibition or displacement. A lower Ki goes with a stronger hold on the target. For `COC(=O)c1c(C)cc(Oc2cc(C)cc(O)c2O)cc1O`, the Ki on Lactoylglutathione lyase [14] amounted to 0.23 µM.
Turning to `CC(=O)Nc1cccc2cccnc12`, the IC50 on Lactoylglutathione lyase [1] is more than 200 µM.
`CC(C)S(=O)(=O)Nc1cccc2cccnc12`: on Lactoylglutathione lyase [1], the IC50 is more than 20 µM.
Same read-out and setting: to `O=S(=O)(Nc1cccc2cccnc12)c1ccc2ncsc2c1` belongs 3.9 µM; to `CC(C)(C)c1ccc(S(=O)(=O)Nc2cccc3cccnc23)cc1`, 4.2 µM.
Still for that read-out and setting: to `O=S(=O)(Nc1cccc2cccnc12)c1ccc2ccccc2c1` belongs 3.6 µM; to `O=S(=O)(Nc1cccc2cccnc12)c1cccs1`, 4.9 µM.
As to `O=S(=O)(Nc1ccc(-c2ccc(Cl)cc2)c2cccnc12)c1ccccn1`, the Activity result in series [15] is listed as “Toxic”. Further, at Lactoylglutathione lyase [1], the IC50 is 0.48 µM.
As for `N#Cc1cccc(S(=O)(=O)Nc2cccc3cccnc23)c1`, the half-maximal inhibitory concentration (IC50) at Lactoylglutathione lyase [1] was found to be 7.3 µM.
Same read-out and setting: for `CS(=O)(=O)Nc1ccc(-c2ccco2)c2cccnc12` the value was 11.9 µM.
Regarding `O=S(=O)(Nc1ccc(-c2ccc(Cl)c(Cl)c2)c2cccnc12)c1ccccn1`, the IC50 on Lactoylglutathione lyase [1] was 0.54 µM.
The same measure, in the same setting: to `COc1ccc(-c2ccc(NS(=O)(=O)c3ccccn3)c3ncccc23)cc1` belongs 0.64 µM; to `O=S(=O)(Nc1cccc2cccnc12)c1ccccc1`, 8.5 µM; to `O=S(=O)(Nc1ccc(-c2cccc(Cl)c2)c2cccnc12)c1ccccn1`, 0.37 µM.
Consider `COc1cc(OC)cc(-c2ccc(NS(=O)(=O)c3ccccn3)c3ncccc23)c1`, for which the IC50 on Lactoylglutathione lyase [1] is 1.19 µM.
Turning to `O=S(=O)(Nc1cccc2cccnc12)c1ccccn1`, the concentration for half-maximal inhibition (IC50) on Lactoylglutathione lyase [1] worked out at 1.3 µM.
`N#Cc1ccccc1S(=O)(=O)Nc1cccc2cccnc12`: the concentration for half-maximal inhibition (IC50) at Lactoylglutathione lyase [1] is more than 20 µM.
Consider `COc1cccc(S(=O)(=O)Nc2cccc3cccnc23)c1`, for which the IC50 on Lactoylglutathione lyase [1] is 6.9 µM.
As to `O=C1Cc2cc(S(=O)(=O)Nc3cccc4cccnc34)ccc2N1`, the IC50 at Lactoylglutathione lyase [1] came to 6.6 µM.
Still for that read-out and setting: for `O=S(=O)(Nc1ccc(-c2ccccc2)c2cccnc12)c1ccccn1` the value was 0.5 µM; for `Cc1ccc2cccc(NS(=O)(=O)c3ccccc3)c2n1`, 14.5 µM; for `O=S(=O)(Nc1cccc2cccnc12)c1ccc(F)c(F)c1`, 5.7 µM.
Same read-out and setting: to `O=S(=O)(Nc1cccc2cccnc12)c1cccnc1` belongs 11.2 µM; to `CS(=O)(=O)Nc1ccc(-c2ccc(Cl)cc2)c2cccnc12`, 6.2 µM; to `CCCCS(=O)(=O)Nc1cccc2cccnc12`, more than 20 µM.
Regarding `COc1ccccc1S(=O)(=O)Nc1cccc2cccnc12`, the half-maximal inhibitory concentration (IC50) on Lactoylglutathione lyase [1] was more than 20 µM.
The same measure, in the same setting: to `O=S(=O)(Nc1cccc2cccnc12)c1ccc(F)cc1` belongs 7.5 µM.
The same measure, in the same setting: for `CS(=O)(=O)Nc1ccc(-c2ccccc2)c2cccnc12` the value was 11.5 µM.
One may read the inhibition as how much of the control response was suppressed. On to `CS(=O)(=O)Nc1cccc2cccnc12`, for which, on Lactoylglutathione lyase [1], the concentration for half-maximal inhibition (IC50) turned out to be 18.5 µM. For the same compound, on Lactoylglutathione lyase [16], the inhibition was more than 50%.
For the compound `O=S(=O)(Nc1ccc(-c2ccc(F)cc2)c2cccnc12)c1ccccn1`, the IC50 at Lactoylglutathione lyase [1] is 0.72 µM.
On the same count and under the same terms, to `O=S(=O)(CCCc1ccccc1)Nc1cccc2cccnc12` belongs 4.6 µM.
On the same count and under the same terms, to `CS(=O)(=O)Nc1ccc(-c2cccs2)c2cccnc12` belongs 15.4 µM; to `Cn1cnc(S(=O)(=O)Nc2cccc3cccnc23)c1`, 5.5 µM.
On the same count and under the same terms, for `COc1ccc(S(=O)(=O)Nc2cccc3cccnc23)cc1` the value was 7 µM.
For the compound `O=S(=O)(Nc1cc(CCc2ccccc2)cc2cccnc12)c1ccccn1`, the IC50 on Lactoylglutathione lyase [1] stood at 1.21 µM.
On to `N#Cc1ccc(S(=O)(=O)Nc2cccc3cccnc23)cc1`, for which the IC50 at Lactoylglutathione lyase [1] stood at 6.6 µM.
Still for that read-out and setting: to `Cn1cc(S(=O)(=O)Nc2cccc3cccnc23)cn1` belongs more than 20 µM; to `CNS(=O)(=O)c1cccc2cccnc12`, more than 200 µM; to `CS(=O)(=O)Nc1cccc2ncccc12`, more than 200 µM.
For `CS(=O)(=O)Oc1cccc2cccnc12`, the IC50 at Lactoylglutathione lyase [1] is more than 200 µM.
On to `CS(=O)(=O)Nc1ccc(-c2cncnc2)c2cccnc12`, for which, at Lactoylglutathione lyase [1], the IC50 was more than 20 µM.
Still for that read-out and setting: to `CS(=O)(=O)Nc1ccc(N2CCCCC2)c2cccnc12` belongs more than 100 µM.
